Measurements: ChEMBL document CHEMBL2040767, “Development of Polar Adenosine A2A Receptor Agonists for Inflammatory Bowel Disease: Synergism with A2B Antagonists” (ACS Med Chem Lett, 2011)

Legend:
Adenosine receptor A1 [1] = target: T1, Adenosine receptor A1 (Rattus norvegicus, UniProt P25099); test: Displacement of [3H]CCPA from adenosine A1 receptor in rat brain cortex; type: tissue-based
T1 sequence (P25099 whole entry): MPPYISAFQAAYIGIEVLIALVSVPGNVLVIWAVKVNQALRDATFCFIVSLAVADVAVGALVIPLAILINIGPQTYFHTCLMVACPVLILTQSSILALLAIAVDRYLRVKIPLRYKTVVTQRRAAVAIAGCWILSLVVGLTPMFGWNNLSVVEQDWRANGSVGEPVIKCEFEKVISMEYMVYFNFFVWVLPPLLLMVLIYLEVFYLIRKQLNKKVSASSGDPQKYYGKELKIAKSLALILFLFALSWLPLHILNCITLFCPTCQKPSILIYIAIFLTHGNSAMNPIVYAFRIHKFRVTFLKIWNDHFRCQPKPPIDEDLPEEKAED

Adenosine receptor A2a [2] = target: T2, Adenosine receptor A2a (Rattus norvegicus, UniProt P30543); test: Displacement of [3H]MSX-2 from adenosine A2A receptor in rat brain striatum; type: tissue-based
Adenosine receptor A2a [3] = target: T3, Adenosine receptor A2a (Homo sapiens, UniProt P29274); test: Displacement of [3H]CGS21680 from human recombinant adenosine A2A receptor
Adenosine receptor A3 [4] = target: T4, Adenosine receptor A3 (Homo sapiens, UniProt P0DMS8); test: Displacement of [3H]PSB-11 from human recombinant adenosine A3 receptor expressed in CHO cells; type: cell-based
T4 sequence (P0DMS8 whole entry): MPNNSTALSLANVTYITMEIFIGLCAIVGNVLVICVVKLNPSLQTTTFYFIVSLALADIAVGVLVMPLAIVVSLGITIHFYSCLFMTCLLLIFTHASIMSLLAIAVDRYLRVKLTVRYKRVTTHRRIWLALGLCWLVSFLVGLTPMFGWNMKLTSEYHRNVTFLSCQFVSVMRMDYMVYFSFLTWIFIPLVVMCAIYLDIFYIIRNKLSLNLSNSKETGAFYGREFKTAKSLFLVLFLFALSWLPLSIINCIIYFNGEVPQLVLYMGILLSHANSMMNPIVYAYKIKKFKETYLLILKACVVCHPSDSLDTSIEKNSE
Summary of the method: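 Competition binding at human recombinant A3 receptor with [3H]PSB-11 as radioligand; Ki reported as mean ± SEM from three experiments.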

Adenosine receptor A1 [5] = target: T5, Adenosine receptor A1 (Homo sapiens, UniProt P30542); test: Displacement of [3H]CCPA from human recombinant adenosine A1 receptor
T5 sequence (P30542 whole entry): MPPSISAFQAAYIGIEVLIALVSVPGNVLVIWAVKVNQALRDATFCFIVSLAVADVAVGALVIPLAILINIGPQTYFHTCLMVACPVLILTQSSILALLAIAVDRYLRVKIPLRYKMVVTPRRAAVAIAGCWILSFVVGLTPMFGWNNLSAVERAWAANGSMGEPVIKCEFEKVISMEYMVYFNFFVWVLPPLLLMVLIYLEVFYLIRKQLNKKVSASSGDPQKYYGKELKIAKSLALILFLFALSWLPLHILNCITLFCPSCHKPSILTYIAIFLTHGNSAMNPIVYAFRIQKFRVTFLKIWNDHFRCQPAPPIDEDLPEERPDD

Adenosine receptor A2a [6] = target: T2, Adenosine receptor A2a; test: Displacement of [3H]CGS21680 from adenosine A2A receptor in rat brain striatum; type: tissue-based
Adenosine receptor A2b = target: T6, Adenosine receptor A2b (Homo sapiens, UniProt P29275); test: Displacement of [3H]PSB-603 from human recombinant adenosine A2B receptor expressed in CHO cells after 75 mins by liquid scintillation assay; type: cell-based
T6 sequence (P29275 whole entry): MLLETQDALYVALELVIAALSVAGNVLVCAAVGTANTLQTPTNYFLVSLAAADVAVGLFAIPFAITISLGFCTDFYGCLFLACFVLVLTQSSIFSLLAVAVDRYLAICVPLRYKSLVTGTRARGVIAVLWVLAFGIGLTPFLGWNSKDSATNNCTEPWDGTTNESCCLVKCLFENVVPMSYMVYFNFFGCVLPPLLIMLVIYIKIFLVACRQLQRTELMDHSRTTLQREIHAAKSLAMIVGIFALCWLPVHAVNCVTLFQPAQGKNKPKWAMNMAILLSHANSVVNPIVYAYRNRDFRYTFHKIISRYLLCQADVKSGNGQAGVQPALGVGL

Adenosine receptor A3 [7] = target: T4, Adenosine receptor A3; test: Displacement of [3H]NECA from human recombinant adenosine A3 receptor
Adenosine receptor A2a [8] = target: T3, Adenosine receptor A2a; test: Agonist activity at human adenosine A2A receptor expressed in CHO-K1 cells by cAMP accumulation assay; type: functional, cell-based
[9] = target: T7, Adenosine receptor A2b (Rattus norvegicus) (UniProt P29276); test: Antagonist activity at adenosine A2B receptor in Wistar rat ileum/jejunum segment assessed as reversal of TNBS-induced inhibition of Ach-induced contraction at 10 uM after 30 mins; type: functional, tissue-based; set-up: scale not given: the % may be the effect or the level left
T7 sequence (whole entry): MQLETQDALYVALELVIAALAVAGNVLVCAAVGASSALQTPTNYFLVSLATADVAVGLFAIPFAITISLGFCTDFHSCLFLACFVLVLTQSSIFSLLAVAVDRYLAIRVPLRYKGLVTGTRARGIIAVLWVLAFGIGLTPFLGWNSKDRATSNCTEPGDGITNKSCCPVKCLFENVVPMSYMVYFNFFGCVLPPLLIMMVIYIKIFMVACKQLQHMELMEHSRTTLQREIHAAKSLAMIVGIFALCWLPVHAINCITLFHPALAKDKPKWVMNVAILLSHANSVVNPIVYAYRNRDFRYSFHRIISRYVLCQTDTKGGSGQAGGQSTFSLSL
Summary of the method: (§1)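 Ex vivo rat ileum/jejunum segments; contractions evoked by acetylcholine 1 mM, expressed as % of Ach contraction without drug (100%). Acute inflammation induced by TNBS 10 mM, with the A2B antagonist (1–100 μM) preincubated alongside TNBS. Means ± SEM of seven experiments.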

[10] = target: T7, Adenosine receptor A2b (Rattus norvegicus); test: Antagonist activity at adenosine A2B receptor in Wistar rat ileum/jejunum segment assessed as reversal of TNBS-induced inhibition of Ach-induced contraction at 100 uM after 30 mins; type: functional, tissue-based; set-up: scale not given: the % may be the effect or the level left; summary of the method: as §1
[11] = target: T7, Adenosine receptor A2b (Rattus norvegicus); test: Antagonist activity at adenosine A2B receptor in Wistar rat ileum/jejunum segment assessed as reversal of TNBS-induced inhibition of Ach-induced contraction after 30 mins; type: functional, tissue-based; summary of the method: as §1

T3 sequence (P29274 whole entry): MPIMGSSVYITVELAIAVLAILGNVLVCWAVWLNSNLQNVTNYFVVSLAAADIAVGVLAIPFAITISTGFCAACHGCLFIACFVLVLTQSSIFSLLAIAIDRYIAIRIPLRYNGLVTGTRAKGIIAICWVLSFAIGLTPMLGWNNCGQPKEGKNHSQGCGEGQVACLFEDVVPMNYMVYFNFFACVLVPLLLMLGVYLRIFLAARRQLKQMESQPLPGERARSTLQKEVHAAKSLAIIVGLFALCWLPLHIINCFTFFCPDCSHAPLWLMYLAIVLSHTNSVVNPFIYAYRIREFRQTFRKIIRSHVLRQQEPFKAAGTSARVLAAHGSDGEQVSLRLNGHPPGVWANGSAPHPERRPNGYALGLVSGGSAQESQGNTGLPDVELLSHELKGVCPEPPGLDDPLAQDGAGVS
T2 sequence (P30543 whole entry): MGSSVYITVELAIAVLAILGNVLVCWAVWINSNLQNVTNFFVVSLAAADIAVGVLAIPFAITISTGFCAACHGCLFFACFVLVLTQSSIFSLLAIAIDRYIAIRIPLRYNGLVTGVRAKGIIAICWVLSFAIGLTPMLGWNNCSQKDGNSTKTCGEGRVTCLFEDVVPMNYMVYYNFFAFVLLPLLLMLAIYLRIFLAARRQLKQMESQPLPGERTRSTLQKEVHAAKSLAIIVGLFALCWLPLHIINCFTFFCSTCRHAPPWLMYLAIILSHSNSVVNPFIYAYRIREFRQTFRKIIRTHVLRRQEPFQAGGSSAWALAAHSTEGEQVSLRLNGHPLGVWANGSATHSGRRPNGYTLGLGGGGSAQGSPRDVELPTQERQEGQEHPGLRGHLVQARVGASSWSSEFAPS

| Ki (Adenosine receptor A1 [1]) | Ki (Adenosine receptor A2a [2]) | Ki (Adenosine receptor A2a [3]) | Ki (Adenosine receptor A3 [4]) | Ki (Adenosine receptor A1 [5]) | Ki (Adenosine receptor A2a [6]) | Ki (Adenosine receptor A2b) | Ki (Adenosine receptor A3 [7]) | EC50 (Adenosine receptor A2a [8]) | Activity [9] | Activity [10] | Activity [11] | SMILES |
| --- | --- | --- | --- | --- | --- | --- | --- | --- | --- | --- | --- | --- |
| 1.93 µM | > 10 µM | > 10 µM | > 10 µM |  |  |  |  |  |  |  |  | Nc1nc(SCC(=O)O)nc2c1ncn2[C@@H]1O[C@H](CO)[C@@H](O)[C@H]1O |
| ≥ 10 µM |  | 0.36 µM | > 10 µM | 0.541 µM | 0.0444 µM | > 10 µM | > 1 µM | 0.117 µM |  |  |  | Nc1nc(SCCc2ccc(S(=O)(=O)O)cc2)nc2c1ncn2[C@@H]1O[C@H](CO)[C@@H](O)[C@H]1O |

More lines, now with the values behind:

| SMILES | Ki (Adenosine receptor A1 [1]) | Ki (Adenosine receptor A2a [2]) | Ki (Adenosine receptor A2a [3]) | Ki (Adenosine receptor A3 [4]) | Ki (Adenosine receptor A1 [5]) | Ki (Adenosine receptor A2a [6]) | Ki (Adenosine receptor A2b) | Ki (Adenosine receptor A3 [7]) | EC50 (Adenosine receptor A2a [8]) | Activity [9] | Activity [10] | Activity [11] |
| --- | --- | --- | --- | --- | --- | --- | --- | --- | --- | --- | --- | --- |
| Nc1nc(SCCc2ccc(C(=O)O)cc2)nc2c1ncn2[C@@H]1O[C@H](CO)[C@@H](O)[C@H]1O | 1.01 µM |  | ≥ 10 µM | > 10 µM | 0.404 µM | 0.152 µM | > 10 µM | > 1 µM |  |  |  |  |
| CCCn1c(=O)[nH]c2nc(-c3ccc(S(=O)(=O)N4CCN(Cc5ccccc5)CC4)cc3)[nH]c2c1=O |  |  |  |  |  |  |  |  |  | 53.3% | 86.1% | Dose-dependent effect |
| Nc1nc(S(=O)(=O)CCc2ccc(S(=O)(=O)O)cc2)nc2c1ncn2[C@@H]1O[C@H](CO)[C@@H](O)[C@H]1O | 1.8 µM |  | > 10 µM | > 10 µM | 0.545 µM | > 10 µM |  |  |  |  |  |  |
